Diaph act CS = activates diaphorase or chemically reduces, flagging diaphorase assay artifacts | Diaphorase/resazurin coupled assay, resorufin fluorescence, 16 min; active compounds read high; 1 = vehicle wells, 0 = NADH-free wells | activation factor at 20 µM | 190,000 compounds, 0.005% hits | AID 1229;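 active means diaphorase activity raised at least twofold by the compound at 20 µM; inactive means activation factor below 2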
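Test system: Clostridium kluyveri diaphorase, purified enzyme; input: enzyme 0.07 U/mL final; buffer or medium: 50 mM HEPES pH 7.4 with 4.542 mM MgCl2, 0.005% Tween 20; also added: 0.114 mM NADH and 0.1 mM resazurin, final amounts; schedule: 16 min enzyme reaction, ambient temperature; technique: fluorescence of resorufin, 544 nm excitation, 590 nm emission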
p47phox inh = p47phox (human) inhibition. P14598. p47phox/p22phox peptide binding, fluorescence polarization, 2 h. inhibition, % at 24.7 µM. 220,000 compounds, 0.53% hits. AID 1274;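 further: 0% = p47phox with labelled peptide and 100% = labelled peptide alone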
Target sequence (P14598 whole entry, looked up): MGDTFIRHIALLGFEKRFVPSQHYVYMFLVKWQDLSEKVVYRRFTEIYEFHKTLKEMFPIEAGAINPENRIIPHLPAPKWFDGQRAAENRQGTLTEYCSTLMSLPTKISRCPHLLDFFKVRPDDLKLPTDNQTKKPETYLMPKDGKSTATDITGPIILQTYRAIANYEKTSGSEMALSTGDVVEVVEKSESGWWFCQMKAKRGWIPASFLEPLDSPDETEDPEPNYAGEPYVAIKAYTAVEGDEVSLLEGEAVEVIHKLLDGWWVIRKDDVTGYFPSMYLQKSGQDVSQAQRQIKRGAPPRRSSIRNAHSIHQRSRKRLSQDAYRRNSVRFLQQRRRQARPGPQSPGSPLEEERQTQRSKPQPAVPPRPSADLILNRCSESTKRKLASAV
Hck-Nef inh = human Hck-Nef kinase inhibition; inhibition, % at 20 µM; 220,000 compounds, 0.68% hits; Recombinant Hck-YEEI plus Nef, Z-Lyte FRET kinase assay;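 active means Hck-Nef kinase inhibition above about 50%, limit read from the data; inactive means inhibition below that limit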;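 further: 0% = DMSO with Hck plus Nef and 100% = Hck alone without Nef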
14-3-3 Bad inh = disrupts binding of bovine 14-3-3 zeta to phospho-Bad peptide; TR-FRET 14-3-3zeta/Dy647-pBad peptide displacement, 1 h; inhibition, % at 21.7 µM; 220,000 compounds, 0.71% hits; AID 781;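 active means inhibition above about 70%, limit read from the data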;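 further: 0% = full 14-3-3 plus peptide FRET controls and 100% = background without 14-3-3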
Target sequence (P63103 whole entry, looked up): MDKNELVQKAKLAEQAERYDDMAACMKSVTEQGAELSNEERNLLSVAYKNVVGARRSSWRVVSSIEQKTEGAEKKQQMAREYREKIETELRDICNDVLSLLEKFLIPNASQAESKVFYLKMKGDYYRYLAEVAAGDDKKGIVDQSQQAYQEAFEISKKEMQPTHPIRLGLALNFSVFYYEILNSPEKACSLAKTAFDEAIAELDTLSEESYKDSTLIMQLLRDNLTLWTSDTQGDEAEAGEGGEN
eIF4E-4G inh = eIF4E/eIF4G interaction inhibition in translation initiation; P63073+Q04637; TR-FRET eIF4E-eIF4GI(517-606) binding, 2 h; inhibition, % at 21.7 µM; 220,000 compounds, 0.37% hits;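 further: 0% = full FRET control wells and 100% = background wells lacking eIF4GI fragment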
Numbers without * were called inactive; x = no result shown; [ ] = remark or other dose. Only some compounds are listed: those with a hit (about 2% of all), similar ones and a draw of the others.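 How the source made its calls, unless noted: active means inhibition above about 30% (limit read from the data); inactive means the rest.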

SMILES | Diaph act CS | p47phox inh | Hck-Nef inh | 14-3-3 Bad inh | eIF4E-4G inh
Cc1ccc(/C=C2\C(=O)NC(=S)N(c3ccc(F)cc3)C2=O)s1 | 1 | -5.3 | 98.5* | -11.7 | 3.2
CC(=O)OC1N=C(c2ccccc2)c2cc(Br)ccc2N(C)C1=O (centres undefined) | 0.9 | 32.2* | -0.8 | 6.5 | -1.4
CN[C@@H]1C[C@@H](c2ccc(Cl)c(Cl)c2)c2ccccc21 | 0.3 | 1.2 | x | -2.4 | 98.9*
C=CCN1C(=O)/C(=C/c2ccc(N3CCOCC3)o2)C(=O)NC1=S | 0.8 | -221.6 | 2.7 | 4.8 | 2.7
Cc1ccc(N2CCN(CCc3ccccc3)CC2)cc1 | 1 | -4.3 | -1.5 | 82.8* | -1.7
C[C@@H]1CC2(CCCC[N+]2(C)C)C[C@H]1C | 1 | 5.2 | -33.2 | 62.3 | 1.4
Fc1ccc2c(c1)nnn2C1CCN(Cc2nnnn2C2CCCCC2)CC1 | 0.9 | -8.9 | 0.3 | 79.6* | -1.4
Cn1cccc1/C=C1\C(=O)NC(=O)N(CCC2=CCCCC2)C1=O | 0.9 | -53.9 | 7.3 | 7.5 | -3.5
COc1ccccc1N(CC(=O)NC1CCCCC1)C(=O)c1cnn(C(C)C)c1 | 0.9 | 33.1* | -0.9 | 2.4 | -4.5
O=C1NC(=O)C(=Cc2ccc(N3CCOCC3)o2)C(=O)N1 | 0.9 | 57.9* | 24.9 | -19.8 | 2.1
CCOC(=O)c1nsnc1NCCCl | 0.9 | 2.8 | 21.6 | -8.9 | -2.5
O=c1[nH]c(=O)n(C2CCCCCC2)c(O)c1C=NC1CCN(Cc2ccccc2)CC1 | 0.9 | -11.6 | 1.7 | 9.9 | -3.2
CCCC(=O)NC(Oc1ccc(Cl)cc1Cl)C(Cl)(Cl)Cl (centres undefined) | 0.9 | -32.4 | 1.6 | 87.6* | 11.0
O=C1NC(=O)N(c2ccc3c(c2)OCO3)C(=O)/C1=C\c1ccc(-c2ccccc2C(=O)O)o1 | x | 11.0 | 44.7 | 9.4 | 4.1
CN(C)c1ccc(/C=C2/C(=O)NC(=O)N(Cc3ccco3)C2=O)cc1 | 0.9 | 77.6* | 0.7 | -1.1 | 5.4
Cc1c(C(c2ccc(Br)cc2)c2c(O)c3ccccc3oc2=O)c(=O)n(-c2ccccc2)n1C (centres undefined) | 0.8 | 52.6* | -8.2 | 0.5 | -1.9
COc1ccc(CC(=O)N2CCN(C)CC2)cc1OC | 0.9 | -19.1 | 0.6 | 73.2* | 4.7
Cn1c(O)c(/C=C2\N=c3ccccc3=C2CCNC(=S)NC2CC2)c(=O)n(C)c1=O | x | 38.7* | 42.0 | -9.3 | -2.8
COc1ccc(Br)cc1CN1CCN(C(=O)Cc2ccccc2)CC1 | 0.9 | -3.8 | -22.1 | 86.4* | -15.5
CC1(C(O)(C#CCN2CCCCC2)c2ccccc2)CCCC1 (centres undefined) | 1 | -9.9 | 7.4 | 0.6 | 0.9
CCOC(=O)c1c(NC(=O)C(c2ccccc2)c2ccccc2)sc2c1C1CCN2CC1 | 0.9 | -77.4 | -0.6 | 79.1* | 2.2
CCN(CC)CCN/N=C(\C)c1c(O)[nH]c(=O)[nH]c1=O | x | 12.1 | 10.6 | 2.7 | 2.5
CC1=C2C3OC(=O)C(C)C3CC[C@@]2(C)C=CC1=O (some centres undefined) | x | 1.1 | 22.5 | -9.3 | 5.0
CC(=O)OC1N=C(c2ccccc2Cl)c2cc(Br)ccc2NC1=O (centres undefined) | x | -7.2 | 13.8 | -1.8 | -3.5
O=c1c2ccccc2nc(-c2cccs2)n1-c1ccccc1 | 1 | -9.3 | 2.5 | 4.6 | -1.0
SMILES | Diaph act CS | p47phox inh | Hck-Nef inh | 14-3-3 Bad inh | eIF4E-4G inh
O=C1NC(=O)N(CCC2=CCCCC2)C(=O)/C1=C\c1cccs1 | 0.9 | -41.6 | 50.5* | 3.8 | 8.8
Cc1ccc(N2C(=O)NC(=O)/C(=C\c3ccc([N+](=O)[O-])o3)C2=O)cc1 | 0.7 | -97.2 | 50.2* | 47.4 | 12.7
COc1cccc(N2C(=O)NC(=O)/C(=C/c3ccc4c(c3)Cc3ccccc3-4)C2=O)c1 | 0.8 | -35.5 | 115.5* | 24.9 | 4.7
COc1cc(CN=Cc2c(O)n(C(C)(C)C)c(=O)[nH]c2=O)cc(OC)c1 | x | 0.4 | 14.5 | -5.8 | -3.8
O=C(Cc1ccccc1)OCn1nnc2ccccc2c1=O | 0.9 | 6.5 | 5.4 | 17.9 | 58.7*[fluorescence artefact?]
COc1ccc(-c2nn(CCC#N)cc2C(=O)Nc2ccccc2Br)cc1[N+](=O)[O-] | x | 2.2 | 30.1 | 0.9 | -15.7
CC1CC(OP(O)(=S)c2ccc(N(C)C)cc2NC(=O)c2cccs2)CC(C)(C)C1 (centres undefined) | 0.8 | -18.3 | 34.4 | -1.3 | 13.0
N#Cc1c(N2CCNCC2)nc(-c2ccco2)c2c1CCCC2 | x | 2.2 | 67.2* | 0.0 | -0.8
CCCCCCOc1ccc(CN2CCN(CC)CC2)cc1 | 0.9 | -6.1 | 0.4 | 29.8 | 0.3
CC(C)OCCCNC(=O)c1c(N)n(CC2CCCO2)c2nc3ccccc3nc12 (centres undefined) | 0.8 | x | 52.1* | x | x
O=C(O)CCn1cc(C=C2C(=O)NC(=S)NC2=O)c(-c2cc3ccccc3oc2=O)n1 | 0.9 | -53.1 | 47.7 | 38.2 | 16.0
CSc1ccc(C(c2c(O)c3ccccc3oc2=O)c2c(C)n(C)n(-c3ccccc3)c2=O)cc1 (centres undefined) | 1 | -11.9 | -0.7 | -21.1 | -4.1
CCOC(=O)C1=C(N)Oc2cc(C)oc(=O)c2C12C(=O)N1c3c(cccc32)C(C)CC1(C)C (centres undefined) | 0.8 | -6.3 | -0.5 | 70.3* | -12.4
O=C1NC(=O)N(c2ccccc2)C(=O)/C1=C\c1ccccc1[N+](=O)[O-] | x | -2.0 | 20.9 | -1.3 | 2.5
CCOC(=O)c1c(NC(=O)c2c(N)n(CCCOC)c3nc4ccccc4nc23)sc2c1CCCC2 | 0.7 | -27.3 | 0.3 | 1.0 | 6.8
O=c1cccc2n1CC1CC2CN(Cc2c(F)cccc2Cl)C1 (centres undefined) | 0.9 | -28.7 | 0.3 | 76.5* | 2.5
COc1cccc(N2CCN(Cc3cccc(Cl)c3)CC2)c1 | 0.8 | -2.0 | 3.8 | 79.8* | -3.5
Clc1ccc(N2CCN(Cc3ccccc3Cl)CC2)cc1 | 0.8 | -9.4 | -1.3 | 67.8 | -3.9
COc1ccc(CCNCc2ccccn2)cc1OC | 0.9 | -0.9 | 8.8 | 75.2* | 3.8
Cc1nn(Cc2c(Cl)cccc2Cl)c(Cl)c1C(=O)O | 1 | 11.1 | 0.3 | -6.3 | -2.3
CC(=O)Nc1ccccc1C(=O)OCc1ccccc1F | 1 | 1.2 | -34.7 | 5.9 | -1.8
CC(=O)N1CN2CN(C(C)=O)CC(C(=O)c3ccccc3)(C2)C1 | 1 | -4.8 | 4.2 | 3.3 | 4.6
O=C1NC(=S)N(Cc2ccco2)C(=O)/C1=C\c1cccs1 | 0.1 | -97.0 | 97.5* | 96.7* | 70.0*
CC(=O)OC1N=C(c2ccccc2)c2cc(Br)ccc2NC1=O (centres undefined) | 0.9 | -0.7 | 1.3 | 0.7 | -8.0
Cc1ccsc1C(=O)C1CCCN(Cc2c(C)nn(C(C)C)c2C)C1 (centres undefined) | 1.1 | -6.9 | -7.4 | 1.1 | 0.9
CCOC(=O)C1=C(N)Oc2cc(C)oc(=O)c2C12C(=O)N1c3c(cccc32)C(C)=CC1(C)C (centres undefined) | 0.8 | -26.4 | 0.0 | 1.2 | 0.8
Cc1ccc(S(=O)(=O)N(C)C)cc1NC(=O)C(C)[N+]12CCN(CC1)CC2 (centres undefined) | 1 | -7.0 | -0.6 | -9.5 | 0.1
Cc1ccc(-c2nc(N3CCOCC3)s[n+]2-c2ccccc2)cc1 | 0.9 | 38.0* | -8.0 | 29.0 | 18.7
Cc1cccc(-n2c(-c3cccs3)nc3ccccc3c2=O)c1 | 0.9 | -13.1 | 1.7 | 71.0* | 1.3
